From PMC3751419 (Dalton transactions (Cambridge, England : 2003), 2013)

Key:
HFF cells = assay: Dark and light toxicity with a 740 nm LED lamp, phase contrast images; type: cell-based, human; settings: for light enhancement of cytopathic effect compared to dark toxicity, HFF: 740 nm red light 60 minutes, then 24 hours dark
[1] = Stability in aqueous media by ESR and 51V NMR spectroscopy; type: physicochemical
How it was run: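 A 50 mM DMSO stock was diluted to 4.0 mM in DI water (pH 7.19) and kept in subdued light at room temperature. ESR spectra were recorded at room temperature immediately and at 24, 48 and 72 h. 51V NMR spectra of the 4.0 mM solutions were taken at 0, 24, 48 and 72 h and at seven days. Control: 4.0 mM NaVO3, pH 7.19.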

[2] = tested on: amelanotic malignant melanoma cells; assay: Dark and light toxicity with a 60 W tungsten lamp, phase contrast images; type: cell-based, human
How it was run: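 ATCC amelanotic melanoma line (from a person) grown at 37 °C, 5% CO2 in high-glucose DMEM with 10% FBS, 0.5% pen-strep, 1% glutamine and 1% non-essential amino acids. 10^5 cells/well seeded; after 24 h, medium swapped for test compound at 5 or 20 µM. After 24 h, cells irradiated 30 min with a 60 W tungsten lamp or kept dark. Phase-contrast images at 10x taken 3 h later. Untreated cells served as control.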

[3] = tested on: murine embryonic fibroblasts; settings: room-light or red-light exposure; cited from earlier work
fibrosarcoma cells = settings: room-light or red-light exposure; cited from earlier work
[4] = tested on: metastases of solid tumours; settings: cited from earlier work
A431 carcinoma cells = assay: Dark and light toxicity with a 740 nm LED lamp, phase contrast images; type: cell-based, human
[5] = tested on: platinum-resistant colorectal tumours; settings: cited from earlier work
[6] = tested on: cisplatin-resistant ovarian and testicular cancer cell lines; settings: cited from earlier work
[7] = 4.0 mM in water, pH 7.19, room temperature, day seven

## [Ru(pbt)2(tpphz)VO(sal-L-tryp)]Cl2
HFF cells
  light enhancement of cytopathic effect compared to dark toxicity, HFF: no effect
[1]; [7]
  vanadium(V) species by 51V NMR: a weak, broad peak at −543 ppm

## sodium diaqua-4,4',4”,4”'tetrasulfophthalocyaninecobaltate(II) [Na4[Co(tspc)(H2O)2]]
[2]; 5.0 and 20.0 μM, incubated in the dark one day
  apoptosis of melanoma cells, dark: do not show significant apoptosis
[2]; 5 or 20 μM, 60 W tungsten lamp 30 minutes
  impact on melanoma cells under illumination: no impact
[3]
  cytotoxic activity: no cytotoxic activity
Fibrosarcoma cells
  cytotoxic activity: no cytotoxic activity

## CS(C)=O.[Cl-].[Cl-].[Cl-].[Cl-].[Ru+3].c1c[nH+]c[nH]1.c1c[nH]cn1 [NAMI-A]
[4]
  activity against development and growth of metastases of solid tumours: particularly active

## [Ru(pbt)2(phen2DTT)VO(sal-L-tryp)]Cl2
A431 carcinoma cells; 5 μM, dark and light exposure
  changes in cell morphology of A431 cells: only slight changes in cell morphology
A431 carcinoma cells; 20 μM
  cytopathic effect on A431 cells: anticancer cytopathic effect
A431 carcinoma cells; 740 nm light, A431
  light enhancement of cancer cell death compared to [Ru(pbt)2(tpphz)VO(sal-L-tryp)]Cl2 treated cells: more pronounced light enhancement of cancer cell death
A431 carcinoma cells; 740 nm red light 60 minutes, then 24 hours dark
  light enhancement of cytopathic effect compared to dark toxicity, A431: light enhanced cytopathic effects
HFF cells; 5 μM and 20 μM, dark and light exposure
  changes in morphology of HFF cells: only minor changes in morphology
HFF cells
  light enhancement of cytopathic effect compared to dark toxicity, HFF: no effect
[1]; 4.0 mM in water, pH 7.19, room temperature, 0, 24, 48, and 72 hours
  change in intensity of ESR spectra: no decrease in intensity
[1]; [7]
  vanadium(V) species by 51V NMR: a weak, broad peak at −543 ppm
[1]; 4.0 mM in water, pH 7.19, room temperature, up to 72 hours
  vanadium(V) species by 51V NMR: absence of any vanadium(V) species
[1]; standing at room temperature, pH 7.19
  stability in aqueous media (oxidation of vanadium(IV) centre): considerable stability

## [Cl-].[Cl-].[Cl-].[Cl-].[Ru+3].c1ccc2[nH][nH+]cc2c1.c1ccc2[nH]ncc2c1.c1ccc2[nH]ncc2c1 [KP1019]
[5]
  activity against platinum-resistant colorectal tumours: excellent activity

## Cc1ccnc2c1ccc1c(C)ccnc12.Cc1ccnc2c1ccc1c(C)ccnc12.O=S(=O)([O-])[O-].[O]=[V+2] [metvan, bis(4,7-dimethyl-1,10-phenanthroline)sulfatooxovanadium(IV)]
[6]
  effectiveness against cisplatin-resistant ovarian and testicular cancer cell lines: highly effective
